One assay concerns P388. As to the kind of experiment: Cytotoxicity against mouse P388 cells after 3 days by MTT assay. The note with it: P388, 72 h. The format is functional, cell-based. The gist of the method:
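Mouse lymphocytic leukemia cells grown in Fisher's medium with 10% heat-inactivated FCS at 37 °C, 5% CO2. Seeded at 1500 cells/well in 200 µL cultures, then given compounds in 0.5% DMSO at eight concentrations in triplicate for 3 days. MTT added, formazan dissolved in DMSO and read at 540 nm. IC50 is the concentration giving 50% absorbance reduction versus untreated cells. Assays repeated three times.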

Another assay relates to HT-29. As to the kind of experiment: Cytotoxicity against human HT29 cells after 6 days by MTT assay. The note with it: HT-29, 144 h. It is filed as functional, cell-based. The method, boiled down: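 Human colon carcinoma cells from ATCC kept in RPMI 1640 with 10% heat-inactivated FCS at 37 °C, 5% CO2. Plated at 1000 cells/well and exposed 6 days to eight concentrations spanning a 128-fold range, in triplicate, in 0.5% DMSO. Then 1 mg/mL MTT added for 5 h at 37 °C, formazan dissolved in DMSO, read at 540 nm. IC50 is 50% absorbance reduction versus untreated cells. Three repeats.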
(Formazan colour is commonly taken as a measure of viable cells.)

These results are taken from ChEMBL document CHEMBL1157333, “Cytotoxic dihydroagarofuranoid sesquiterpenes from the stem of Microtropis fokienensis” (J Nat Prod, 2006).

Each structure is given as a SMILES string. In brackets after ≈: the same amount, converted by molar mass.

For the molecule `CC(=O)O[C@@H]1[C@H]2C[C@H](OC(=O)c3ccccc3)[C@]3(COC(=O)CC(C)C)[C@@H](OC(C)=O)[C@@H](OC(=O)c4ccccc4)C[C@@H](C)[C@@]13OC2(C)C`, the values for the IC50 in the assay with P388 and with HT-29 were 0.051 µg/mL (≈ 0.0751 µM) and 0.082 µg/mL (≈ 0.121 µM), respectively.
In the case of `CC(=O)O[C@H]1CC[C@@H](C)[C@]23OC(C)(C)[C@H](C[C@H](OC(=O)c4ccccc4)[C@]12COC(=O)c1ccccc1)[C@H]3OC(C)=O`, the values for the IC50 in the assay with P388 and with HT-29 were 0.043 µg/mL (≈ 0.0743 µM) and 0.071 µg/mL (≈ 0.123 µM), respectively.
Take `CC(=O)O[C@@H]1[C@H]2C[C@H](OC(=O)c3ccccc3)[C@]3(COC(=O)c4ccccc4)[C@@H](OC(C)=O)[C@@H](OC(=O)c4ccccc4)C[C@@H](C)[C@@]13OC2(C)C` [FOKIENAGAROFURAN A]: the IC50 (as a rule, the concentration needed to halve the response being measured) is 0.032 µg/mL (≈ 0.0458 µM) in the assay with P388 and 0.054 µg/mL (≈ 0.0773 µM) in the assay with HT-29.
The like results for `CC(=O)O[C@H]1[C@@H](OC(=O)c2ccccc2)C[C@@H](C)[C@]23OC(C)(C)[C@H](C[C@H](OC(=O)c4ccccc4)[C@]12COC(=O)c1ccccc1)[C@H]3OC(=O)c1ccccc1` [FOKIENAGAROFURAN D] were, in that order, 0.036 µg/mL (≈ 0.0473 µM) and 0.058 µg/mL (≈ 0.0762 µM).
The corresponding values for `CO[C@H](C(=O)[C@@H](O)[C@@H](C)O)[C@@H]1Cc2cc3cc(O[C@H]4C[C@@H](O[C@@H]5C[C@@H](O)[C@H](O)[C@@H](C)O5)[C@H](O)[C@@H](C)O4)c(C)c(O)c3c(O)c2C(=O)[C@H]1O[C@H]1C[C@@H](O[C@@H]2C[C@@H](O)[C@@H](O[C@@H]3C[C@](C)(O)[C@H](O)[C@@H](C)O3)[C@@H](C)O2)[C@H](O)[C@@H](C)O1` [PLICAMYCIN] are 0.06 µg/mL (≈ 0.0553 µM) and 0.08 µg/mL (≈ 0.0737 µM).
